# Reference: ChEMBL document CHEMBL4177648, “Benzofuran-dihydropyridine hybrids: A new class of potential bone anabolic agents” (Bioorg Med Chem, 2017)
# The source made the active and inactive calls. The rule behind the calls is not given here.
# Legend:
# [1] = tested on: Calvarial osteoblast; assay: Upregulation of Osx mRNA levels in rat calvarial osteoblasts at 10 nM after 48 hrs by qRT-PCR analysis relative to control; format: functional
# In short: (§1)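 Rat pup calvarial osteoblasts were treated for 48 h with compound. Total RNA was extracted with TRIzol and checked by A260 and A260/A280. qRT-PCR used 45 cycles (94 °C, 62 °C, 72 °C steps) and was normalised to GAPDH. Fold change is over untreated cells; n=5, mean ± SEM.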
# [2] = tested on: Calvarial osteoblast; assay: Upregulation of Runx2 mRNA levels in rat calvarial osteoblasts at 1 uM after 48 hrs by qRT-PCR analysis relative to control; format: functional; in short: as §1
# [3] = tested on: Calvarial osteoblast; assay: Upregulation of ALP mRNA levels in rat calvarial osteoblasts at 1 uM after 48 hrs by qRT-PCR analysis relative to control; format: functional; in short: as §1
# [4] = tested on: Calvarial osteoblast; assay: Anabolic activity in rat calvarial osteoblasts assessed as induction of alkaline phosphatase activity at 1 pM after 48 hrs in presence of beta-glycerophosphate and ascorbic acid by p-nitrophenyl phosphate substrate based assay (reference value: 1 to 1.21); format: functional
# [5] = tested on: Calvarial osteoblast; assay: Upregulation of Col1 mRNA levels in rat calvarial osteoblasts at 1 uM after 48 hrs by qRT-PCR analysis relative to control; format: functional; in short: as §1
# [6] = tested on: Calvarial osteoblast; assay: Anabolic activity in rat calvarial osteoblasts assessed as induction of alkaline phosphatase activity at 100 uM after 48 hrs in presence of beta-glycerophosphate and ascorbic acid by p-nitrophenyl phosphate substrate based assay (reference value: 1 to 1.21); format: functional
# [7] = tested on: Calvarial osteoblast; assay: Upregulation of Col1 mRNA levels in rat calvarial osteoblasts at 10 nM after 48 hrs by qRT-PCR analysis relative to control; format: functional; in short: as §1
# [8] = tested on: Calvarial osteoblast; assay: Upregulation of Runx2 mRNA levels in rat calvarial osteoblasts at 10 nM after 48 hrs by qRT-PCR analysis relative to control; format: functional; in short: as §1
# [9] = tested on: Calvarial osteoblast; assay: Anabolic activity in rat calvarial osteoblasts assessed as induction of alkaline phosphatase activity at 10 nM after 48 hrs in presence of beta-glycerophosphate and ascorbic acid by p-nitrophenyl phosphate substrate based assay (reference value: 1 to 1.21); format: functional
# [10] = tested on: Calvarial osteoblast; assay: Upregulation of Bmp2 mRNA levels in rat calvarial osteoblasts at 1 uM after 48 hrs by qRT-PCR analysis relative to control; format: functional; in short: as §1
# [11] = tested on: Calvarial osteoblast; assay: Anabolic activity in rat calvarial osteoblasts assessed as induction of alkaline phosphatase activity after 48 hrs in presence of beta-glycerophosphate and ascorbic acid by p-nitrophenyl phosphate substrate based assay; format: functional, cell-based
# [12] = tested on: Calvarial osteoblast; assay: Induction of mineralization in rat calvarial osteoblasts at 10 nM after 21 days by Alizarin-red dye based assay; format: functional, cell-based
# In short: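 Rat pup calvarial osteoblasts were seeded at 1×10^4 cells/well in differentiation medium with compound. Medium was changed every other day for 21 days. Cells were fixed in 4% paraformaldehyde and stained with 40 mM Alizarin red (pH 4.5). Stain was extracted with 10% acetic acid, heated to 85 °C, and neutralised with NH4OH. Absorbance was read at 405 nm.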
# [13] = tested on: Calvarial osteoblast; assay: Upregulation of Bmp2 mRNA levels in rat calvarial osteoblasts at 10 nM after 48 hrs by qRT-PCR analysis relative to control; format: functional; in short: as §1
# [14] = tested on: Calvarial osteoblast; assay: Anabolic activity in rat calvarial osteoblasts assessed as induction of alkaline phosphatase activity at 100 pM after 48 hrs in presence of beta-glycerophosphate and ascorbic acid by p-nitrophenyl phosphate substrate based assay (reference value: 1 to 1.21); format: functional
# [15] = tested on: Calvarial osteoblast; assay: Upregulation of Osx mRNA levels in rat calvarial osteoblasts at 1 uM after 48 hrs by qRT-PCR analysis relative to control; format: functional; in short: as §1
# [16] = tested on: Calvarial osteoblast; assay: Anabolic activity in rat calvarial osteoblasts assessed as induction of alkaline phosphatase activity at 1 uM after 48 hrs in presence of beta-glycerophosphate and ascorbic acid by p-nitrophenyl phosphate substrate based assay (reference value: 1 to 1.21); format: functional
# [17] = tested on: Calvarial osteoblast; assay: Upregulation of ALP mRNA levels in rat calvarial osteoblasts at 10 nM after 48 hrs by qRT-PCR analysis relative to control; format: functional; in short: as §1
compound,measurement,setting,value
CCOC(=O)C1=C(C)NC2=C(C(=O)CCC2)C1c1cc(C(C)CC)c2oc(C(=O)c3ccc(OC)cc3)cc2c1 (configuration not stated),fold change (FC),[1],2 - 5.5
same,fold change (FC),[2],2 - 5.5
same,fold change (FC),[3],2 - 5.5
same,OD,[4],0.94
same,fold change (FC),[5],2 - 5.5
same,OD,[6],0.25
same,fold change (FC),[7],2 - 5.5
same,fold change (FC),[8],2 - 5.5
same,OD,[9],1.4
same,fold change (FC),[10],2 - 5.5
same,EC50,[11],10 nM
same,Activity,[12],Active
same,fold change (FC),[13],2 - 5.5
same,OD,[14],0.99
same,fold change (FC),[15],2 - 5.5
same,OD,[16],1.37
same,fold change (FC),[17],2 - 5.5
